As a reminder, the MIC is the lowest concentration that inhibits growth of the organism. A higher MIC goes with a less susceptible organism.

The values below come from ChEMBL document CHEMBL4706538, “Novel pleuromutilin derivatives with substituted 6-methylpyrimidine: Design, synthesis and antibacterial evaluation” (2020).

≈ marks a conversion by molar mass, not a printed value.

Format in all cases: functional
Common to all, as to settings: time 18-24 hrs

For test [1], the system named is Staphylococcus epidermidis. The test is described as follows: Antibacterial activity against Staphylococcus epidermidis ATCC 51625 measured after 18 to 24 hrs by microtiter dilution method. The procedure, abridged: (§1)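 Compounds were taken up in 25% DMSO at 64 μg/mL and serially diluted two-fold in water (11 dilutions). Log-phase bacteria grown in MHB were diluted to 10^5-10^6 CFU/mL and mixed 1:1 with the dilutions. Plates were incubated at 37 °C for 18-24 h. MIC was the lowest concentration giving no growth by OD492, averaged over three independent experiments.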

The subject of the next test is Pasteurella multocida. The test can be described thus: Antibacterial activity against Pasteurella multocida CVCC 1659 measured after 18 to 24 hrs by microtiter dilution method. The procedure, abridged: as §1
The test system of test [2] is Streptococcus dysgalactiae. The test is described as follows: Antibacterial activity against Streptococcus dysgalactiae measured after 18 to 24 hrs by microtiter dilution method. The procedure, abridged:
as §1

In test [3] the test system is Staphylococcus aureus. The test is described as follows: Antibacterial activity against Staphylococcus aureus ATCC 25923 measured after 18 to 24 hrs by microtiter dilution method. The essentials: as §1
For a further test, the system named is Escherichia coli. The test is described as follows: Antibacterial activity against Escherichia coli CICC 10389 measured after 18 to 24 hrs by microtiter dilution method. The essentials:
as §1

The test system of another test is Streptococcus agalactiae. The test can be described thus: Antibacterial activity against Streptococcus agalactiae measured after 18 to 24 hrs by microtiter dilution method. The essentials:
as §1

For test [4], the system named is Staphylococcus aureus. The test can be described thus: Antibacterial activity against Staphylococcus aureus BNCC 337371 measured after 18 to 24 hrs by microtiter dilution method. The essentials:
as §1

In another test the test system is Enterococcus faecalis. The test is described as follows: Antibacterial activity against Enterococcus faecalis measured after 18 to 24 hrs by microtiter dilution method. The essentials:
as §1

As to `C=C[C@]1(C)C[C@@H](OC(=O)CSc2nc(C)cc(N3CCNCC3)n2)[C@@]2(C)[C@H](C)CC[C@]3(CCC(=O)[C@H]32)[C@@H](C)[C@@H]1O`, the MIC in test [1] is 0.22 µM (≈ 0.126 µg/mL); against Pasteurella multocida, 28.1 µM (≈ 16 µg/mL); in test [2], 0.05 µM (≈ 0.0285 µg/mL); with Staphylococcus aureus [3], 0.11 µM (≈ 0.0628 µg/mL); in the test with Escherichia coli, > 56.1 µM; against Streptococcus agalactiae, 0.11 µM (≈ 0.0628 µg/mL). Further, the minimum inhibitory concentration (MIC) in the test with Staphylococcus aureus [4] is 0.11 µM (≈ 0.0628 µg/mL); with Enterococcus faecalis, 14 µM (≈ 8.01 µg/mL).
`C=C[C@]1(C)C[C@@H](OC(=O)CSc2nc(C)cc(N3CCN(C)CC3)n2)[C@@]2(C)[C@H](C)CC[C@]3(CCC(=O)[C@H]32)[C@@H](C)[C@@H]1O`: the MIC in test [1] was 0.43 µM (≈ 0.251 µg/mL); in the test with Pasteurella multocida it was 54.8 µM (≈ 32 µg/mL); in test [2] it was 0.43 µM (≈ 0.251 µg/mL); with Staphylococcus aureus [3], 0.43 µM (≈ 0.251 µg/mL); against Escherichia coli, > 54.8 µM; in the test with Streptococcus agalactiae it was 0.11 µM (≈ 0.0643 µg/mL). Besides, the MIC was 0.43 µM (≈ 0.251 µg/mL) in the test on Staphylococcus aureus [4] and 54.8 µM (≈ 32 µg/mL) against Enterococcus faecalis.
Turning to `C=C[C@]1(C)C[C@@H](OC(=O)CSc2nc(C)cc(N(CC)CC)n2)[C@@]2(C)[C@H](C)CC[C@]3(CCC(=O)[C@H]32)[C@@H](C)[C@@H]1O`, the minimal inhibitory concentration (MIC) in test [1] was 0.45 µM (≈ 0.251 µg/mL); against Pasteurella multocida, 57.4 µM (≈ 32 µg/mL); in test [2] it was 0.22 µM (≈ 0.123 µg/mL); against Staphylococcus aureus [3] it was 0.22 µM (≈ 0.123 µg/mL); in the test on Escherichia coli, > 57.4 µM; with Streptococcus agalactiae it was 0.11 µM (≈ 0.0614 µg/mL). In addition, the MIC stood at 0.45 µM (≈ 0.251 µg/mL) against Staphylococcus aureus [4] and 28.7 µM (≈ 16 µg/mL) with Enterococcus faecalis.
With `C=C[C@]1(C)C[C@@H](OC(=O)CSc2nc(C)cc(N(C)C)n2)[C@@]2(C)[C@H](C)CC[C@]3(CCC(=O)[C@H]32)[C@@H](C)[C@@H]1O`, the MIC in test [1] is 0.24 µM (≈ 0.127 µg/mL); in the test on Pasteurella multocida, 30.2 µM (≈ 16 µg/mL); in test [2], 0.12 µM (≈ 0.0636 µg/mL); with Staphylococcus aureus [3], 0.12 µM (≈ 0.0636 µg/mL); in the test on Escherichia coli, > 60.5 µM; against Streptococcus agalactiae it was 0.12 µM (≈ 0.0636 µg/mL). Also, the MIC with Staphylococcus aureus [4] worked out at 0.24 µM (≈ 0.127 µg/mL); with Enterococcus faecalis, 15.1 µM (≈ 8 µg/mL).
As to `C=C[C@]1(C)C[C@@H](OC(=O)CSc2nc(C)cc(O)n2)[C@@]2(C)[C@H](C)CC[C@]3(CCC(=O)[C@H]32)[C@@H](C)[C@@H]1O`, the MIC is 0.25 µM (≈ 0.126 µg/mL) in test [1]; 7.95 µM (≈ 4 µg/mL) against Pasteurella multocida; 0.12 µM (≈ 0.0603 µg/mL) in test [2]; 0.25 µM (≈ 0.126 µg/mL) against Staphylococcus aureus [3]; > 63.8 µM against Escherichia coli; 0.12 µM (≈ 0.0603 µg/mL) against Streptococcus agalactiae. Also, the MIC in the test with Staphylococcus aureus [4] was 0.25 µM (≈ 0.126 µg/mL); against Enterococcus faecalis, 16 µM (≈ 8.02 µg/mL).
On to `C=C[C@]1(C)C[C@@H](OC(=O)CSc2nc(C)cc(N3CCC(CCO)CC3)n2)[C@@]2(C)[C@H](C)CC[C@]3(CCC(=O)[C@H]32)[C@@H](C)[C@@H]1O`, for which the minimum inhibitory concentration (MIC) is 0.2 µM (≈ 0.123 µg/mL) in test [1]; 52.2 µM (≈ 32 µg/mL) against Pasteurella multocida; 0.05 µM (≈ 0.0307 µg/mL) in test [2]; 0.1 µM (≈ 0.0614 µg/mL) against Staphylococcus aureus [3]; > 52.2 µM against Escherichia coli; 0.05 µM (≈ 0.0307 µg/mL) with Streptococcus agalactiae. In addition, the minimal inhibitory concentration (MIC) against Staphylococcus aureus [4] was 0.2 µM (≈ 0.123 µg/mL); in the test with Enterococcus faecalis it was 26.1 µM (≈ 16 µg/mL).
As for `C=C[C@]1(C)C[C@@H](OC(=O)CSc2nc(C)cc(OCCN)n2)[C@@]2(C)[C@H](C)CC[C@]3(CCC(=O)[C@H]32)[C@@H](C)[C@@H]1O`, the minimal inhibitory concentration (MIC) in test [1] was 0.92 µM (≈ 0.502 µg/mL); against Pasteurella multocida, > 58.7 µM; in test [2] it was 0.23 µM (≈ 0.126 µg/mL); against Staphylococcus aureus [3], 0.92 µM (≈ 0.502 µg/mL); in the test with Escherichia coli, > 58.7 µM; against Streptococcus agalactiae, 0.46 µM (≈ 0.251 µg/mL). Also, the MIC against Staphylococcus aureus [4] amounted to 0.92 µM (≈ 0.502 µg/mL); against Enterococcus faecalis it was 58.7 µM (≈ 32 µg/mL).
In the case of `C=C[C@]1(C)C[C@@H](OC(=O)CSc2nc(C)cc(OCC)n2)[C@@]2(C)[C@H](C)CC[C@]3(CCC(=O)[C@H]32)[C@@H](C)[C@@H]1O`, the MIC is 0.24 µM (≈ 0.127 µg/mL) in test [1]; > 60.4 µM in the test with Pasteurella multocida; 0.12 µM (≈ 0.0637 µg/mL) in test [2]; 0.12 µM (≈ 0.0637 µg/mL) with Staphylococcus aureus [3]; > 60.4 µM against Escherichia coli; 0.24 µM (≈ 0.127 µg/mL) against Streptococcus agalactiae. Moreover, the MIC against Staphylococcus aureus [4] was found to be 0.12 µM (≈ 0.0637 µg/mL); in the test on Enterococcus faecalis, 15.1 µM (≈ 8.01 µg/mL).
Turning to `C=C[C@]1(C)C[C@@H](OC(=O)CSc2nc(C)cc(N3CCC[C@@H](O)C3)n2)[C@@]2(C)[C@H](C)CC[C@]3(CCC(=O)[C@H]32)[C@@H](C)[C@@H]1O`, the MIC in test [1] was 0.21 µM (≈ 0.123 µg/mL); in the test with Pasteurella multocida, 27.3 µM (≈ 16 µg/mL); in test [2], 0.11 µM (≈ 0.0644 µg/mL); with Staphylococcus aureus [3], 0.21 µM (≈ 0.123 µg/mL); in the test with Escherichia coli, > 54.7 µM; with Streptococcus agalactiae it was 0.05 µM (≈ 0.0293 µg/mL). The MIC against Staphylococcus aureus [4] came out at 0.21 µM (≈ 0.123 µg/mL); against Enterococcus faecalis it was 27.3 µM (≈ 16 µg/mL).
